In ChEMBL document CHEMBL1132974 (J Med Chem, 2000):
“And” between values parts separate entries of the source, which are not always exact repeats. Equal values may be shown once.

Key:
[1] = molecular target: T1, Histamine H1 receptor (Cavia porcellus, UniProt P31389); assay: Antagonism of guinea pig ileum contraction at 100 nM mepyramine; format: functional, tissue-based; conditions: read-out: pA2 (converted)
Method in brief: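 Guinea-pig whole ileal segments (2.0–2.5 cm), isotonic, preload 0.5 g, Tyrode's at 37 °C, 95% O2/5% CO2, with 0.1 µM atropine throughout. […] Apparent pA2 = −log c + log(r−1); full pA2 from Schild plot, slope fixed at 1.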

[2] = molecular target: T2, Histamine H1 receptor (Rattus norvegicus, UniProt P31390); assay: Compound was evaluated for mepyramine antagonism effects in rat aorta (relaxation) at a mepyramine concentration of 100 nM; format: functional, tissue-based; conditions: read-out: pA2 (converted)
T2 sequence (P31390 whole entry): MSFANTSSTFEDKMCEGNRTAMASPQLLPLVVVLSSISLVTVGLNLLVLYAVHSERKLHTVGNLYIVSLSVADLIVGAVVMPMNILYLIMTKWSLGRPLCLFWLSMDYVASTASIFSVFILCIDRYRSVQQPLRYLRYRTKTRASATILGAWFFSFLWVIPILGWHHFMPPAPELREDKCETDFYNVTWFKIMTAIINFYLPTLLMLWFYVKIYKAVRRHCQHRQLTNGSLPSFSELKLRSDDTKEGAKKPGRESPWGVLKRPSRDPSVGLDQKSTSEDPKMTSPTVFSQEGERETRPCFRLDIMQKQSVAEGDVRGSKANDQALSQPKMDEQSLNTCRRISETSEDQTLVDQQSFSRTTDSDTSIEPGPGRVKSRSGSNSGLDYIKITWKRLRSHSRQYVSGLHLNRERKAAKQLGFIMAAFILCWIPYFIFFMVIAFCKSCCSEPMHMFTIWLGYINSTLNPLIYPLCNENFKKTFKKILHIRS

[3] = molecular target: 5-hydroxytryptamine receptor 4 (Rattus norvegicus, UniProt Q62758); assay: Compound was evaluated for its antagonist affinity towards 5-hydroxytryptamine 4 receptor of rat; format: functional; conditions: read-out: pA2 (converted)
5-hydroxytryptamine receptor 4, sequence (Q62758 whole entry): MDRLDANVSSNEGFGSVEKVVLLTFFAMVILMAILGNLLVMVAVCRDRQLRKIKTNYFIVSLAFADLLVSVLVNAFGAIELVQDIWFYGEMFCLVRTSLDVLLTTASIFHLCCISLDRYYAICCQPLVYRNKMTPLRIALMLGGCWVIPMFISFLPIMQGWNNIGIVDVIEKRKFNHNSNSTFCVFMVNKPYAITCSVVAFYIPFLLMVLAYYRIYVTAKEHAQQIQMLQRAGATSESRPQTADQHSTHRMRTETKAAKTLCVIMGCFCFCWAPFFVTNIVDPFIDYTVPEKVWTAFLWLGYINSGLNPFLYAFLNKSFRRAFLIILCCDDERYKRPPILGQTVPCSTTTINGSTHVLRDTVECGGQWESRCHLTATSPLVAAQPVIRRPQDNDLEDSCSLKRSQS
Method in brief: (§1)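 Functional antagonism in rat tissues: α1D (thoracic aorta), 5-HT2A (tail artery), 5-HT4 (oesophageal tunica muscularis mucosae). Results are given as apparent pA2 from single-concentration rightward shifts, or pD'2 when only curve depression occurred.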

[4] = molecular target: Beta-1 adrenergic receptor (Cavia porcellus, UniProt B0FL73); assay: Compound was evaluated for its antagonist affinity towards Beta-1 adrenergic receptor of guinea pig; format: functional; conditions: read-out: pA2 (converted)
Beta-1 adrenergic receptor, sequence (B0FL73 whole entry): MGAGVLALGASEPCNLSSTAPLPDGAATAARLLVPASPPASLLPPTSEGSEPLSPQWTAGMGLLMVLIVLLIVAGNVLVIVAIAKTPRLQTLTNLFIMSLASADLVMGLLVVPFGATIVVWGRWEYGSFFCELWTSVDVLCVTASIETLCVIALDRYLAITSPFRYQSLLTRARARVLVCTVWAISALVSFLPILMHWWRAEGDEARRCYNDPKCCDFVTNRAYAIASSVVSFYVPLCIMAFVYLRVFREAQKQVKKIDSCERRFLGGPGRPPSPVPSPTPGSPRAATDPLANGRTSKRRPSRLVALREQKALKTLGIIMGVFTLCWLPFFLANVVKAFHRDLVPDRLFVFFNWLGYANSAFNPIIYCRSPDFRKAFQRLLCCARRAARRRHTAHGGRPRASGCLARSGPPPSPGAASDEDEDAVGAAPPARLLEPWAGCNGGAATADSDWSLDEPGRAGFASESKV
Method in brief: (§2)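 Functional antagonism assays in guinea-pig tissues, each run with 1 µM mepyramine present: M3 (whole ileum), β1 (right atrium), 5-HT1B (iliac artery), 5-HT3 (quiescent ileal longitudinal muscle with myenteric plexus). Results are given as apparent pA2, or pD'2 when only curve depression occurred.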

[5] = molecular target: T1, Histamine H1 receptor; assay: Compound was evaluated for mepyramine antagonism effects in guinea pig aorta (contraction) at a mepyramine concentration of 100 nM; format: functional, tissue-based; conditions: read-out: pA2 (converted)
Method in brief: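 Guinea-pig aortic rings with endothelium damaged, isometric (10 mN), 37 °C Krebs-Henseleit. Agonist curves were run with mepyramine (100 nM, about 60 min) after threshold PGF2α precontraction. Apparent pA2 = −log c + log(r−1).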

[6] = molecular target: T3, Alpha-1D adrenergic receptor (Rattus norvegicus, UniProt P23944); assay: Compound was evaluated for its antagonist affinity towards Alpha-1D adrenergic receptor of rat; format: functional; conditions: read-out: pA2 (converted); method in brief: as §1
T3 sequence (P23944 whole entry): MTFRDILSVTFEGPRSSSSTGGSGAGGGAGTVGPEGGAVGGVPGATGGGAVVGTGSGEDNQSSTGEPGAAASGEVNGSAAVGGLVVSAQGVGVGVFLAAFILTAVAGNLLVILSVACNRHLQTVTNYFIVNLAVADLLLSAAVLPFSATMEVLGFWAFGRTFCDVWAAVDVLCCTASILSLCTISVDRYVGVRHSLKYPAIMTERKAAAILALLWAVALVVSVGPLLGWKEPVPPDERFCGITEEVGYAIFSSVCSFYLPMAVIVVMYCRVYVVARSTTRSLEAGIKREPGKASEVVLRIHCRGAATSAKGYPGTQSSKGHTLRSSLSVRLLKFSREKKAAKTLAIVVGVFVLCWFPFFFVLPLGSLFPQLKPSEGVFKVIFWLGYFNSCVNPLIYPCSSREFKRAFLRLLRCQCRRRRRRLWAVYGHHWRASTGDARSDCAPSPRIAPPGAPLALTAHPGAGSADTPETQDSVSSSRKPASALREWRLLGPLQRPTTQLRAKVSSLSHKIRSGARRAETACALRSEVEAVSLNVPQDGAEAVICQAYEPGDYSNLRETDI

[7] = molecular target: Histamine H3 receptor (Cavia porcellus, UniProt Q9JI35); assay: Compound was evaluated for its antagonist affinity towards Histamine H3 receptor of guinea pig; format: functional; conditions: read-out: pA2 (converted)
Histamine H3 receptor, sequence (Q9JI35 whole entry): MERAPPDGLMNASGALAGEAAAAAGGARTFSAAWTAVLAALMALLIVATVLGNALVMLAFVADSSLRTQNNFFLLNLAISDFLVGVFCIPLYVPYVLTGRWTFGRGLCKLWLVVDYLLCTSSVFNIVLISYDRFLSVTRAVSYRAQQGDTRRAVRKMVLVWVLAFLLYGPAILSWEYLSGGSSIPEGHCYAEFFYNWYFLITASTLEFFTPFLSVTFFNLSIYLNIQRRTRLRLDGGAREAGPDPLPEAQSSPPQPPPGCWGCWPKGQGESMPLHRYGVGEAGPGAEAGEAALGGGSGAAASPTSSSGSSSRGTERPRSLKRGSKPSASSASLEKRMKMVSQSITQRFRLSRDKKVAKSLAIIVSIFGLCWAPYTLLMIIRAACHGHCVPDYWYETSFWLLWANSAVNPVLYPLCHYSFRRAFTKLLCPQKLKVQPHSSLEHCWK
Method in brief: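 Electrically stimulated guinea-pig ileal longitudinal muscle with myenteric plexus, isometric (7.5 mN). Cumulative (R)-α-methylhistamine curves were run with and without test compound (20 min), with 1 µM mepyramine present. Values were apparent pA2, or pD'2 where curves were depressed.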

[8] = molecular target: Histamine H2 receptor (Cavia porcellus, UniProt P47747); assay: Compound was evaluated for its antagonist affinity towards Histamine H2 receptor of guinea pig; format: functional; conditions: read-out: pA2 (converted)
Histamine H2 receptor, sequence (P47747 whole entry): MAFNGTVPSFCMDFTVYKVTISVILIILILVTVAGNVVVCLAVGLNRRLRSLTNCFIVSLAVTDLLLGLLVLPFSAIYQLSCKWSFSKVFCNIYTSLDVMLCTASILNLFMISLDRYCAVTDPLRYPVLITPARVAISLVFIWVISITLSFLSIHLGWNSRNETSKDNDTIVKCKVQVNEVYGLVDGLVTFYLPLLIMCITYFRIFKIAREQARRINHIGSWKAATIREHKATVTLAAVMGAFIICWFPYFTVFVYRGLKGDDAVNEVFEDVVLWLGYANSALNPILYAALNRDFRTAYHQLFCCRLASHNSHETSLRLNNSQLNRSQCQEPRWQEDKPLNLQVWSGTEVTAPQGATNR

[9] = molecular target: T1, Histamine H1 receptor; assay: Effective concentration for agonism activity in Endothelium-Denuded guinea pig aortic segment; format: functional, tissue-based, Aorta
Method in brief: (§3)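 Guinea-pig thoracic aortic rings (2–4 mm), endothelium rubbed off, isometric (10 mN), modified Krebs-Henseleit (1.80 mM Ca2+), 37 °C. Cimetidine, corticosterone and cocaine (30 µM each), prazosin and yohimbine (0.3 µM each) and propranolol (0.1 µM) were present. […] The pEC50 shift was corrected using untreated control preparations.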

[10] = molecular target: 5-hydroxytryptamine receptor 2A (Rattus norvegicus, UniProt P14842); assay: Compound was evaluated for its antagonist affinity towards 5-hydroxytryptamine 2A receptor of rat; format: functional; conditions: read-out: pA2 (converted); method in brief: as §1
5-hydroxytryptamine receptor 2A, sequence (P14842 whole entry): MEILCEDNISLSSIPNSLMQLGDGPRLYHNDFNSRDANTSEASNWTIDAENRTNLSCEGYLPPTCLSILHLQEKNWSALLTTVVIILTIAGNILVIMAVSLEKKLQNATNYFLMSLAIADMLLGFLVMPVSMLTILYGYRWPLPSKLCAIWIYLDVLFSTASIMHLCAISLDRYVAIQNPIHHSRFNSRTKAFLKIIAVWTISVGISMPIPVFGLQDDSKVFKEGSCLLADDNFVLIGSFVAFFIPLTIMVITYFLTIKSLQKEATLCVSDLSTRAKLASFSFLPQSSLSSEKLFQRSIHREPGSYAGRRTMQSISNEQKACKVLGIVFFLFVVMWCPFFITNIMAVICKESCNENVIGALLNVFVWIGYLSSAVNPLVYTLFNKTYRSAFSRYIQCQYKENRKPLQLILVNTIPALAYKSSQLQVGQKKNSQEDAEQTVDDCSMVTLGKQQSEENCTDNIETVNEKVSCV

[11] = molecular target: Muscarinic acetylcholine receptor M3 (Cavia porcellus, UniProt Q8VH26); assay: Compound was evaluated for its antagonist affinity towards Muscarinic acetylcholine receptor M3 of guinea pig; format: functional; conditions: read-out: pA2 (converted); method in brief: as §2
Muscarinic acetylcholine receptor M3, sequence (Q8VH26 whole entry): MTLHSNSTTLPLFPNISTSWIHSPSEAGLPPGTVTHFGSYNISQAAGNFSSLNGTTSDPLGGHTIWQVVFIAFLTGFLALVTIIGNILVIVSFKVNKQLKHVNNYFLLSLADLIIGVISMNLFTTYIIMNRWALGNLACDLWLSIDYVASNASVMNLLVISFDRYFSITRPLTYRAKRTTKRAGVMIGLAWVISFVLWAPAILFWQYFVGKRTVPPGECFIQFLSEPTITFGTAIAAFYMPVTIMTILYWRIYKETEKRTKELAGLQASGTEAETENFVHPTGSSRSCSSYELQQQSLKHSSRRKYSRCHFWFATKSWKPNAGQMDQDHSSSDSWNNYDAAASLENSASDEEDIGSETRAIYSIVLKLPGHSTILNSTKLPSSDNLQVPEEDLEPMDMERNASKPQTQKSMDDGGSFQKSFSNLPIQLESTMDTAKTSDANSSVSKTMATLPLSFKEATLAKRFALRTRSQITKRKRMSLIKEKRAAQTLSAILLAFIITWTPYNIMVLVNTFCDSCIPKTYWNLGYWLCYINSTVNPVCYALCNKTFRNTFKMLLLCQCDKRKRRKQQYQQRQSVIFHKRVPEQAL

[12] = molecular target: T2, Histamine H1 receptor; assay: Effective concentration for agonism activity in relaxed rat aortic rings with intact endothelium, submaximally precontracted with 15.8 nM U-46,619; format: functional, tissue-based, Aorta
[13] = molecular target: 5-hydroxytryptamine receptor 1B (Cavia porcellus); assay: Compound was evaluated for its antagonist affinity towards 5-hydroxytryptamine 1B receptor of guinea pig; conditions: read-out: pA2 (converted)
[14] = molecular target: T1, Histamine H1 receptor; assay: Effective concentration for agonist activity in guinea pig ileum whole segment; format: functional, tissue-based
[15] = molecular target: T2, Histamine H1 receptor; assay: Compound was evaluated for mepyramine antagonism effects in rat aorta (relaxation) at a mepyramine concentration of 100 nM; conditions: read-out: pA2 (converted)
[16] = molecular target: T1, Histamine H1 receptor; assay: Effective concentration for agonism activity in endothelium-denuded guinea pig aortic segment; format: functional, tissue-based, Aorta; method in brief: as §3
[17] = molecular target: T1, Histamine H1 receptor; assay: Relative potency was recorded in endothelium-denuded guinea pig; value ranges from 5.75 to 6.25; format: functional; conditions: read-out: pA2 (converted); method in brief: as §3
[18] = molecular target: T2, Histamine H1 receptor; assay: Relative potency was recorded in relaxed rat aortic rings with intact endothelium, submaximally precontracted with 15.8 nM U-46,619 value; format: functional, tissue-based, Aorta; conditions: read-out: pA2 (converted)
[19] = molecular target: T1, Histamine H1 receptor; assay: Relative potency was recorded in endothelium-denuded guinea pig(pre contracted with PGF-2 alpha); value ranges from 5.76 to 6.40; format: functional; conditions: read-out: pA2 (converted)
Method in brief: (§4)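 Endothelium-denuded guinea-pig aortic rings, set up as in the contraction assay, challenged twice with PGF2α (10 µM). Rings were precontracted with a threshold PGF2α level (usually 0.4–1.5 µM, 10–20% of the 10 µM response).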

[20] = molecular target: Histamine H1 receptor (Cavia porcellus) (UniProt P31389); assay: Intrinsic activity was reported in endothelium-denuded guinea pig(pre contracted with PGF-2 alpha) at a concentration of 10 uM; format: functional; method in brief: as §4
Histamine H1 receptor (Cavia porcellus), sequence (P31389 whole entry): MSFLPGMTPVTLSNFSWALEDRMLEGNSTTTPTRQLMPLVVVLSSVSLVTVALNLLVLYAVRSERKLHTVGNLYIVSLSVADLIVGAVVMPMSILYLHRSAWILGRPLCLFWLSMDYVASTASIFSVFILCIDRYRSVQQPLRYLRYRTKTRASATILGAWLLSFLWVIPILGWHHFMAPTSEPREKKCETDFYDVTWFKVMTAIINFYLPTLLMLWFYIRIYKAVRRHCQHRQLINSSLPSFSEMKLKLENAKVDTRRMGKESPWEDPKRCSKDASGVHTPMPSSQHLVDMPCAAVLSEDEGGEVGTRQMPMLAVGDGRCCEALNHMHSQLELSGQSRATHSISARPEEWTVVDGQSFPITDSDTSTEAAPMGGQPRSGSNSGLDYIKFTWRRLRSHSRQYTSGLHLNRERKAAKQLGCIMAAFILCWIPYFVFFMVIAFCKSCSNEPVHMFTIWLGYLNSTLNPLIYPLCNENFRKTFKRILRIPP

[21] = molecular target: Histamine H1 receptor (Cavia porcellus) (UniProt P31389); conditions: 10 uM
[22] = molecular target: Histamine H1 receptor (Rattus norvegicus) (UniProt P31390); assay: The compound was evaluated for intrinsic activity in relaxed rat aortic rings with intact endothelium, submaximally precontracted with 15.8 nM U-46,619; format: functional, tissue-based; parameters: unit not given here; conditions: Aorta
Target sequence in this assay (P31390 whole entry): as the sequence (P31390 whole entry) above

[23] = molecular target: Histamine H1 receptor (Rattus norvegicus) (UniProt P31390); assay: Compound was evaluated for mepyramine antagonism effects in rat aorta (relaxation) at a mepyramine concentration of 100 nM; conditions: read-out: pA2 (converted)
Target sequence in this assay (P31390 whole entry, looked up): as the sequence (P31390 whole entry) above

[24] = molecular target: Histamine H1 receptor (Cavia porcellus) (UniProt P31389); assay: Negative logarithm of receptor dissociation constant Kp was reported in guinea pig ileum whole segment; format: functional, tissue-based
Method in brief: (§5)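 Guinea-pig ileum (0.1 µM atropine, 37 °C Tyrode's). […] Where several partial-agonist concentrations were used, the overall value comes from a Kaumann-Marano plot with slope constrained to unity.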

[25] = molecular target: Histamine H1 receptor (Rattus norvegicus) (UniProt P31390); assay: maximum relaxation evoked by carbachol in relaxed rat aortic rings with intact endothelium, submaximally precontracted with 15.8 nM U-46,619; format: functional, tissue-based; conditions: Aorta
Target sequence in this assay (P31390 whole entry): as above

[26] = molecular target: Histamine H1 receptor (Cavia porcellus) (UniProt P31389); assay: Negative logarithm of receptor dissociation constant Kp was reported guinea pig ileal whole segment; format: functional; method in brief: as §5
[27] = molecular target: Serotonin 3 (5-HT3) receptor; assay: Compound was evaluated for its antagonist affinity towards 5-hydroxytryptamine 3 receptor of guinea pig; format: functional, Cavia porcellus; method in brief: as §2
[28] = molecular target: Histamine H1 receptor (Cavia porcellus) (UniProt P31389); assay: The compound was evaluated for intrinsic activity i.e. second curves of histamine controls set to 100%, aorta primed with histamine; termed: intrinsic activity
[29] = molecular target: Histamine H1 receptor (Cavia porcellus) (UniProt P31389); assay: Intrinsic activity was reported in guinea pig ileum whole segment; format: functional, tissue-based
[30] = molecular target: Histamine H1 receptor (Cavia porcellus) (UniProt P31389); assay: Antagonist effects was studied on contraction of guinea-pig ileum preparation; value ranges from 3 to 30; f means observed by Kaumann-Marano plot; format: functional, tissue-based
[31] = molecular target: Histamine H1 receptor (Cavia porcellus) (UniProt P31389); assay: The compound was evaluated for intrinsic activity i.e. maximum histamine controls relative to contraction evoked by 10 uM PGF2-alpha; format: functional; method in brief: as §4
[32] = molecular target: Histamine H1 receptor (Cavia porcellus) (UniProt P31389); assay: concentration of mepyramine was determined; value ranges from 1 to 30; format: functional
Method in brief: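 Guinea-pig ileum segments (either sex), mounted isotonically (0.5 g preload) at 37 °C in aerated Tyrode's with 0.1 µM atropine. […] Full pA2 was taken from an Arunlakshana-Schild plot with the slope constrained to unity.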

[33] = molecular target: Histamine H1 receptor (Rattus norvegicus) (UniProt P31390); assay: Intrinsic activity of the histamine as reported in relaxed rat aortic rings with intact endothelium, submaximally precontracted with 15.8 nM U-46,619; format: functional, tissue-based; conditions: Aorta
Target sequence in this assay (P31390 whole entry): as above

[34] = molecular target: Histamine H1 receptor (Cavia porcellus) (UniProt P31389); assay: Intrinsic activity was reported in guinea pig ileum whole segment.; format: functional, tissue-based

T1 sequence (P31389 whole entry): as the sequence (P31389 whole entry) above

| Kb [3] [nM] | Kb [4] [nM] | Kb [5] | Kb [6] [nM] | Kb [7] [nM] | Kb [8] [nM] | EC50 [9] | Kb [10] [nM] | Kb [11] [nM] | EC50 [12] [nM] | EC50 [14] [nM] | Kb [1] | EC50 [16] [nM] | Emax [22] | pKp [24] | Structure (SMILES) | also measured |
| --- | --- | --- | --- | --- | --- | --- | --- | --- | --- | --- | --- | --- | --- | --- | --- | --- |
| > 3160 | 45700 | 1.58 nM and 0.977 nM | 3550 | > 1580 | 34700 | 1950 nM and 309 nM | 6460 | 2820 | 851 | 182 |  |  |  |  | NCCc1cnc(CCC(c2ccccc2)c2ccccc2)[nH]1 | Kb ([1]; in the assay text read “at 1-30 nM mepyramine” for “at 100 nM mepyramine”): 0.776 nM; Kb [2]: 9.12 nM; Kb [13]: 14100 nM |
| > 1580 | 14500 | 1.78 nM | 5750 | > 1580 | 12600 | 77.6 nM | 4070 | 3550 | 158 | 57.5 | 0.741 nM and 1.35 nM | 490 |  |  | CNCCc1cnc(CCC(c2ccccc2)c2ccccc2)[nH]1 | Kb [15]: 9.55 nM |
|  |  |  |  |  |  |  |  |  |  |  |  |  |  |  | NCCc1c[nH]c(CCCCC(c2ccccc2)c2ccccc2)n1 | Kb [17]: 1000 nM; Kb [18]: 1070 nM; Kb [19]: 832 nM; Emax [20]: 0; Emax [21]: 0 |
|  |  |  |  | > 501 | 20000 |  |  | 933 | 355 | 148 | 1.41 nM and 2.14 nM | 2290 | 56 and 62 | 6.17 | c1ccc(C(CCc2nc(CCNC3CC3)c[nH]2)c2ccccc2)cc1 | Kb [23]: 5.75 nM |
|  |  |  |  |  |  |  |  |  |  |  |  |  |  |  | NCCc1c[nH]c(CCC(c2ccccc2)c2ccccc2)n1 | Emax [25]: 46; pKp [26]: 6.04; pA2 [27]: < 5.7; Emax [28]: 72; Emax [29]: 100; Concentration [30]: 30 µM; Emax [31]: 84; Concentration [32]: 30 nM; Emax [33]: 50 |
|  |  |  |  | > 1000 | 31600 |  |  | 1020 | 646 | 302 |  |  | 44 and 47 | 5.75 | CCNCCc1c[nH]c(CCC(c2ccccc2)c2ccccc2)n1 | Kb ([1]; in the assay text read “at 5 nM mepyramine” for “at 100 nM mepyramine”): 1.55 nM; Emax [34]: 89 |
